From PubChem BioAssay
HCT116 bCat-KO: beta-catenin-lacking colon tumor cell growth suppression | HCT116 beta-catenin knockout viability, CellTiter-Glo, 60 h; active compounds read low | viability, % at 10 µM | 1.5% of 140,000 active | AID 818;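 active means viability at or under a set limit, the compound median less 4 SD, cut at about 6% in these data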;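 further: 0% = Hyamine 1622 control at 20 µM and 100% = untreated cell control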
H69AR growth 86K: growth inhibitors of human H69AR lung tumor cells; viability, % at 10 µM; H69AR lung tumor viability, ATP luminescence, 72 h; active compounds read low; 6% of 85,000 active;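 active means viability at or below 40%; inactive means viability above 40%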;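 further: multidrug resistant small cell line overexpressing MRP-1 efflux transporter; 100% = mean luminescence of untreated control wells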
Lung fibro prol: blocks proliferation of human lung fibroblasts. viability, % at 10 µM. 1.1% of 85,000 active. LL 47 human lung fibroblast viability, ATP luminescence; active compounds read low;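 active means viability at or below 50% in the single dose screen; inactive means viability above 50%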;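 further: compound exposure lasted 72 h before the ATP readout; 100% = median luminescence of untreated cell-only wells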
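Signal: luminescent ATP detection, CellTiter-Glo; assay system: LL 47 human lung fibroblasts; input: 1,150 cells/well; incubation: overnight cell rest, 72 h compound treatment at 37 °C; measure: % viability versus median cells-only luminescence; medium: IMEM growth medium with 15% fetal bovine serum; dosing: compound addition at 0.1% DMSO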
HUVEC prolif 384: inhibitors of human endothelial cell proliferation; HUVEC proliferation, CellTiter-Glo luminescence, 72 h; active compounds read low; viability, % at 10 µM (by protocol); 1.1% of 86,000 active; AID 648;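 active means viability at or below 30%; inactive means viability above 30%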;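 further: 100% = median luminescence of DMSO-only cell control wells on each plate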
PTEN del growth: PTEN-deleted cell growth suppression. HCT116 PTEN-null viability, CellTiter-Glo, 60 h; active compounds read low. viability, % at 10 µM. 1.2% of 140,000 active;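 active means viability at or below a set limit, 4 SD under the median of all tested compounds, cut at about 3.7% in these data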;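 further: PTEN knockout HCT116 line with beta catenin targeted HCT116 as companion control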
Starred values were filed as active, the others as inactive. Many of the other results were omitted from the sample, so hits are more common in it than they were.

Screening NC(N)=N/N=C/c1ccc(OCc2ccccc2Cl)cc1 returned HCT116 bCat-KO 0.9* and PTEN del growth 0.9*.
COc1cc(/C=C/C(=O)c2ccc(O)cc2)ccc1OCC#N was read as HCT116 bCat-KO 2.7* and PTEN del growth 1.7*.
For O=[N+]([O-])c1ccc2cn(-c3ccccc3)nc2c1 the results were HCT116 bCat-KO 92.6 and PTEN del growth 88.5.
`Cc1cccc(S(=O)(=O)Nc2cccc(-c3cn4ccsc4n3)c2)c1` gave HCT116 bCat-KO 96.2 and PTEN del growth 90.0.
`COc1cc(/C=C/C(=O)NCCn2c(C)cc3ccccc32)cc(OC)c1OC` gave HCT116 bCat-KO 91.8 and PTEN del growth 72.6.
Screening CCCNC(=O)CN(CCc1ccccc1)S(C)(=O)=O returned HCT116 bCat-KO 90.5, H69AR growth 86K 97.1, Lung fibro prol 103.7, HUVEC prolif 384 89.7 and PTEN del growth 95.5.
`CC1=C(C)/C(=N\OS(=O)(=O)c2ccccc2)C=CC1=O` gave HCT116 bCat-KO 34.2, H69AR growth 86K 1.5*, Lung fibro prol 3.5*, HUVEC prolif 384 3.8* and PTEN del growth 16.9.
`CC(=O)C1=C(C)N(Cc2ccccc2)C(=O)N[C@@H]1c1cccc(C(F)(F)F)c1` gave HCT116 bCat-KO 88.8 and PTEN del growth 88.8.
O=C(O)c1cccc(N2C(=O)c3cccc(Oc4ccc(Cl)cc4)c3C2=O)c1 was read as HCT116 bCat-KO 89.9 and PTEN del growth 95.5.
`CC(C)C[C@H](NC(=O)OC(C)(C)C)c1nnc(SCc2ccccc2)o1` gave HCT116 bCat-KO 76.8, H69AR growth 86K 98.4, Lung fibro prol 96.5, HUVEC prolif 384 99.2 and PTEN del growth 72.3.
For CCCCCc1c(C)c(C#N)c2nc3ccccc3n2c1-n1ccnc1C the results were HCT116 bCat-KO 76.9 and PTEN del growth 70.2.
For CCOC(=O)c1cc2c(ccn2-c2ccc(F)cc2)n1CC(=O)N1CCN(C(=O)c2ccco2)CC1 the results were HCT116 bCat-KO 83.0, H69AR growth 86K 21.7*, Lung fibro prol 49.4*, HUVEC prolif 384 52.4 and PTEN del growth 94.0.
`O=C(c1cccn2c(=O)c3cc(Br)ccc3nc12)N1CCN(c2ccccn2)CC1` gave HCT116 bCat-KO 82.2, H69AR growth 86K 105.7, Lung fibro prol 98.5, HUVEC prolif 384 84.1 and PTEN del growth 92.3.
Screening COc1ccc(Oc2ccc(/C=C/C(=O)c3cccc(OC)c3)cc2[N+](=O)[O-])cc1 returned HCT116 bCat-KO 2.0* and PTEN del growth 1.9*.
`Cc1ccc(C(=O)NNC(=O)CSc2nnc(-c3ccccc3)n2Cc2ccccc2)cc1` gave HCT116 bCat-KO 96.3 and PTEN del growth 97.2.
Screening COc1cc(/C=C(/C#N)C(=O)Nc2ccc(C)cc2)ccc1Oc1nc(Cl)ncc1F returned HCT116 bCat-KO 67.7 and PTEN del growth 65.5.
`COc1ccc(CC(=O)Nc2nc3ccc(F)cc3s2)cc1S(=O)(=O)N1CCOCC1` gave HCT116 bCat-KO 70.7, H69AR growth 86K 39.4*, Lung fibro prol 88.3, HUVEC prolif 384 86.2 and PTEN del growth 70.3.
Screening Nc1ccc2c(c1)C(=O)C(=O)c1ccccc1-2 returned HCT116 bCat-KO 1.0*, H69AR growth 86K 0.2*, Lung fibro prol 2.1*, HUVEC prolif 384 3.1* and PTEN del growth 1.1*.
For CC1=C(C(=O)Nc2ccc(C)cc2C)C(c2ccc(C)o2)NC(=S)N1 (stereo not drawn) the results were HCT116 bCat-KO 100.2 and PTEN del growth 95.7.
For Cc1ccc(S(=O)(=O)Nc2ccc(-c3csc(-c4ccccc4)n3)cc2)cc1 the results were HCT116 bCat-KO 2.7* and PTEN del growth 2.4*.
Screening O=C(Nc1ccc2c(c1)CCC2)C1CCN(c2c3c(nc4ncnn24)CCC3)CC1 returned HCT116 bCat-KO 33.9, H69AR growth 86K 31.7*, Lung fibro prol 78.0, HUVEC prolif 384 76.7 and PTEN del growth 52.2.
